Measurements: ChEMBL document CHEMBL1149098, “Design, synthesis, and evaluation of novel thienopyrrolizinones as antitubulin agents” (J Med Chem, 2004)

Tests used:
[1] = test system: L1210; experiment: In vitro antiproliferative activity against L1210 cell line, activity expressed as growth inhibition; assay type: functional; settings: Mus musculus
Procedure, shortened: (§1)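 MTT proliferation assay. Adherent cells trypsinized and seeded at densities keeping controls in exponential growth. Drug exposure for four doubling times, at most 7 days. MTT (5 mg/mL stock) added for 4 h at 37 °C, formazan dissolved in DMSO, OD read at 540 nm. % growth from treated/control OD, tri- or hexaplicates averaged against log concentration. GI50 from linear regression on the linear zone.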

[2] = test system: PC-3; experiment: Cytotoxicity against human prostate PC-3 cell line; assay type: functional
[3] = test system: SW-620; experiment: Cytotoxicity against human colon SW-620 cell line; assay type: functional
[4] = test system: M14; experiment: Cytotoxicity against human melanoma M-14 cell line; assay type: functional
[5] = organism: Homo sapiens; experiment: Compound was evaluated for anticancer activity in the hollow fiber assay, activity expressed as total score; assay type: functional
Procedure, shortened: (§2)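 Mouse hollow-fiber model: PVDF fibres holding 12 human tumour cell lines implanted ip and sc. Drug in 10% DMSO in saline/Tween-80, given ip once daily for four doses at each of two dose levels, triplicate. Fibres collected the day after the last dose for viable cell mass. Each ≥50% reduction versus vehicle controls scores 2, summed per site.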

[6] = test system: Homo sapiens; experiment: Compound was evaluated for anticancer activity in the hollow fiber assay, activity expressed as ip score; assay type: functional; procedure, shortened: as §2
[7] = test system: Homo sapiens; experiment: Compound was evaluated for anticancer activity in the hollow fiber assay, activity expressed as sc score; assay type: functional; procedure, shortened: as §2
[8] = test system: RXF 393; experiment: Cytotoxicity against human renal XF-393 cell line; assay type: functional
[9] = test system: CCRF-CEM; experiment: Cytotoxicity against human leukemia CCRF-CEM cell line; assay type: functional
[10] = test system: MDA-N; experiment: Cytotoxicity against human breast MDA-N cell line; assay type: functional
[11] = test system: NCI-H522; experiment: Cytotoxicity against human NSCL NCI-H522 cell line; assay type: functional
[12] = target: Tubulin (Bos taurus, UniProt Q6B856+Q862L2+Q862F3); experiment: Inhibitory concentration against calf tubulin polymerization; assay type: protein assay
Procedure, shortened: (§3)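 Calf brain tubulin purified by three assembly–disassembly cycles, about 2–3 mg/mL in 0.1 M MES, 0.5 mM MgCl2, 2 mM EGTA, 1 mM GTP, pH 6.6. Assembly followed continuously by turbidimetry at 37 °C. IC50 is the concentration halving the maximum assembly rate of drug-free tubulin. Deoxypodophyllotoxin measured the same day as reference.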

[13] = test system: Mus musculus; experiment: In vivo anticancer activity against an ip P388 murine model after intravenous administration of 50 mg/kg compound; assay type: functional
Procedure, shortened: (§4)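 Female B6D2F1 mice, 4–6 weeks old, 20–22 g, inoculated ip with 10^6 P388 leukemia cells. Single ip or iv injection on day 1 at the listed dose (range 25–400 mg/kg). BCNU run as internal reference. Median survival of treated versus control mice gives T/C (%). Activity threshold set at T/C 125%.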

[14] = test system: Mus musculus; experiment: In vivo anticancer activity against an ip P388 murine model after intraperitoneal administration of 200 mg/kg compound; assay type: functional; procedure, shortened: as §4
[15] = test system: Mus musculus; experiment: In vivo anticancer activity against an ip P388 murine model after intraperitoneal administration of 50 mg/kg compound; assay type: functional; procedure, shortened: as §4
[16] = test system: LS174T; experiment: In vitro antiproliferative activity against LS174T cell line; assay type: functional, Mus musculus; settings: Homo sapiens; procedure, shortened: as §1
[17] = test system: DU-145; experiment: In vitro antiproliferative activity against DU145 cell line; assay type: functional, Mus musculus; settings: Homo sapiens; procedure, shortened: as §1
[18] = test system: Mus musculus; experiment: In vivo anticancer activity against an ip P388 murine model after intravenous administration of 400 mg/kg compound; assay type: functional; procedure, shortened: as §4
[19] = test system: L1210; experiment: Compound was tested for percentage of L1210 cells accumulated in the G2 + M + 8N phase of the cell cycle at 0.5 uM; assay type: functional, Mus musculus
Procedure, shortened: (§5)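 Flow cytometry of L1210 cells (2.5×10^5/mL) exposed to drug for 21 h (about two doubling times). Cells fixed in 70% ethanol, washed twice in PBS, then 30 min in PBS with 100 µg/mL RNAse and 25 µg/mL propidium iodide. 10 000 cells counted per sample. Reported as % of cells in G2 + M + 8N.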

[20] = test system: L1210; experiment: In vitro antiproliferative activity against L1210 cell line; assay type: functional; settings: Mus musculus; procedure, shortened: as §1
[21] = test system: Mus musculus; experiment: In vivo anticancer activity against an ip P388 murine model after intraperitoneal administration of 25 mg/kg compound; assay type: functional; procedure, shortened: as §4
[22] = test system: P388; experiment: In vitro antiproliferative activity against P388 cell line; assay type: functional; settings: Mus musculus; procedure, shortened: as §1
[23] = test system: OVCAR-3; experiment: In vitro antiproliferative activity against OVCAR-3 cell line; assay type: functional, Mus musculus; settings: Homo sapiens; procedure, shortened: as §1
[24] = test system: Mus musculus; experiment: In vivo anticancer activity against an ip P388 murine model after intravenous administration of 200 mg/kg compound; assay type: functional; procedure, shortened: as §4
[25] = test system: A2780; experiment: In vitro antiproliferative activity against A2780 cell line; assay type: functional, Mus musculus; settings: Homo sapiens; procedure, shortened: as §1
[26] = test system: A549; experiment: In vitro antiproliferative activity against A549 cell line; assay type: functional, Mus musculus; settings: Homo sapiens; procedure, shortened: as §1
[27] = test system: B16; experiment: In vitro antiproliferative activity against B16 cell line; assay type: functional; settings: Mus musculus; procedure, shortened: as §1
[28] = test system: Mus musculus; experiment: In vivo anticancer activity against an ip P388 murine model after intraperitoneal administration of 400 mg/kg compound; assay type: functional; procedure, shortened: as §4
[29] = test system: Mus musculus; experiment: In vivo anticancer activity against an ip P388 murine model after intravenous administration of 100 mg/kg compound; assay type: functional; procedure, shortened: as §4
[30] = test system: Mus musculus; experiment: In vivo anticancer activity against an ip P388 murine model after intraperitoneal administration of 100 mg/kg compound; assay type: functional; procedure, shortened: as §4
[31] = test system: HT-29; experiment: In vitro antiproliferative activity against HT-29 cell line; assay type: functional, Mus musculus; settings: Homo sapiens; procedure, shortened: as §1
[32] = Inhibitory concentration against calf microtubule polymerization; assay type: functional, Bos taurus; procedure, shortened: as §3
[33] = test system: KB; experiment: In vitro antiproliferative activity against KBA1 cell line; assay type: functional, Mus musculus; settings: Homo sapiens; procedure, shortened: as §1
[34] = test system: Mus musculus; experiment: In vivo anticancer activity against an ip P388 murine model after intravenous administration of 25 mg/kg compound; assay type: functional; procedure, shortened: as §4
[35] = test system: M14; experiment: Cytotoxicity against human melanoma M-14 cell line from the NCI 60 tumoral cell line panel; assay type: functional
[36] = test system: L1210; experiment: Compound was tested for percentage of L1210 cells accumulated in the G2 + M + 8N phase of the cell cycle at 50 uM; assay type: functional, Mus musculus; procedure, shortened: as §5

O=C1c2scc(-c3ccc(O)cc3)c2-n2cccc21
GI50 [1]: 30.1 µM

O=C1c2sccc2-n2cccc21
GI50 [1]: 85 µM

COc1ccc(-c2cccc3c2-n2cccc2C3=O)cc1
GI50 [1]: 3 µM

O=C1c2scc(-c3ccccc3O)c2-n2cccc21
GI50 [1]: 3.7 µM

COc1ccc(-c2csc3c2-n2cccc2C3=O)cc1
GI50 [2]: 0.0398 µM | GI50 [3]: 0.0251 µM | GI50 [4]: 0.0316 µM | Activity [5]: 16 | Activity [6]: 16 | GI50 [1]: 0.19 µM | Activity [7]: 0 | GI50 [8]: 0.0631 µM | GI50 [9]: 0.0316 µM | GI50 [10]: 0.0126 µM | GI50 [11]: 0.0158 µM

Cc1csc2c1-n1cccc1C2=O
GI50 [1]: > 100 µM

Oc1ccc(-c2csc3nc(O)c4cccn4c23)cc1O
GI50 [1]: 8.8 µM

O=C1c2scc(-c3ccc(O)c(O)c3O)c2-n2cccc21
GI50 [1]: 12 µM

COc1ccc(-c2cc3c(s2)C(=O)c2cccn2-3)cc1
GI50 [1]: 9.4 µM

O=C1c2scc(-c3ccccc3)c2-n2cccc21
GI50 [2]: 12.6 µM | GI50 [3]: 15.8 µM | GI50 [4]: 20 µM | GI50 [8]: 12.6 µM | GI50 [9]: 20 µM | GI50 [10]: 15.8 µM | GI50 [11]: 12.6 µM

CC(C)Oc1ccc(-c2csc3c2-n2cccc2C3=O)cc1
GI50 [1]: 12.2 µM

COc1cccc(-c2csc3c2-n2cccc2C3=O)c1
GI50 [1]: 5.2 µM

COc1ccc(-c2coc3c2-n2cccc2C3=O)cc1OC
GI50 [1]: 24.2 µM

COc1ccc(-c2csc3c2-n2cccc2C3=O)cc1OC
GI50 [1]: 11.7 µM | IC50 [12]: 19 µM

CCCOc1ccc(-c2csc3c2-n2cccc2C3=O)cc1
GI50 [1]: 28.1 µM

COc1ccc(-c2cccc3c2-n2cccc2C3=O)cc1OC
GI50 [1]: 72.2 µM

COc1ccc(-c2csc3c2-n2cccc2C3=O)cc1OCc1ccccc1
GI50 [1]: 5.4 µM

COc1cc(-c2csc3c2-n2cccc2C3=O)ccc1OCc1ccccc1
GI50 [1]: 24.1 µM

COc1ccc(-c2csc3c2-n2cccc2C3O)cc1 (stereo unspecified)
GI50 [1]: 4.9 µM

O=C1c2scc(-c3ccc(F)cc3)c2-n2cccc21
GI50 [2]: 31.6 µM | GI50 [3]: 25.1 µM | GI50 [4]: 31.6 µM | GI50 [8]: 25.1 µM | GI50 [9]: 31.6 µM | GI50 [10]: 7.94 µM | GI50 [11]: 15.8 µM

O=C1c2scc(-c3ccc4c(c3)OCO4)c2-n2cccc21
GI50 [1]: 4.2 µM

COc1ccc(-c2csc3c2-n2cccc2/C3=N/OCCCN(C)C)cc1
GI50 [1]: 3.9 µM

COc1cc(-c2csc3c2-n2cccc2C3=O)ccc1O
GI50 [1]: 8 µM

CCCCOc1ccc(-c2csc3c2-n2cccc2C3=O)cc1
GI50 [1]: 29.6 µM

COc1ccc(-c2csc3c2-n2cccc2/C3=N/O)cc1
GI50 [1]: 34.3 µM

O=C1c2cccc(-c3ccco3)c2-n2cccc21
GI50 [1]: 27.6 µM

O=C1c2scc(-c3cccc(O)c3)c2-n2cccc21
GI50 [1]: 29 µM

COc1ccc(C2CC(=O)c3cccn32)cc1O (stereo unspecified)
GI50 [1]: 25 µM

O=C1c2cccc(-c3cccs3)c2-n2cccc21
GI50 [1]: 71.9 µM

COc1ccc(-c2csc3c2-n2cccc2C3=O)cc1O
T/C [13]: 104% | T/C [14]: 117% | T/C [15]: 116% | GI50 [16]: 0.887 µM | GI50 [17]: 0.043 µM | T/C [18]: 19% | GI50 [1]: 0.015 µM | Cells [19]: 86% | GI50 [20]: 0.015 µM | T/C [21]: 108% | GI50 [22]: 0.021 µM | GI50 [23]: 0.031 µM | T/C [24]: 103% | IC50 [12]: 2.9 µM | GI50 [25]: 0.04 µM | GI50 [26]: 0.045 µM | GI50 [27]: 0.023 µM | T/C [28]: 121% | T/C [29]: 102% | T/C [30]: 121% | GI50 [31]: 0.713 µM | IC50 [32]: 2.9 µM | GI50 [33]: 0.015 µM | T/C [34]: 102%

COc1ccc(-c2csc3nc(O)c4cccn4c23)cc1OC
GI50 [1]: > 100 µM

COc1ccc(-c2csc3c2-n2cccc2C3=O)c(OC)c1OC
GI50 [1]: 36.4 µM

O=C1c2scc(-c3ccc(Cl)cc3)c2-n2cccc21
GI50 [2]: 100 µM | GI50 [3]: 100 µM | GI50 [35]: 50.1 µM | GI50 [8]: 100 µM | GI50 [9]: 100 µM | GI50 [10]: 7.94 µM | GI50 [11]: 3.16 µM

COc1ccc(-c2c[nH]c3c2-n2cccc2C3=O)cc1OC
GI50 [1]: 11.8 µM

CCOc1ccc(-c2csc3c2-n2cccc2C3=O)cc1
GI50 [1]: 0.43 µM

COc1ccccc1-c1csc2c1-n1cccc1C2=O
GI50 [1]: 18.9 µM | Cells [36]: 75%

O=C1c2scc(-c3ccc(O)c(O)c3)c2-n2cccc21
T/C [13]: 101% | T/C [14]: 133% | T/C [15]: 118% | T/C [18]: 21% | GI50 [1]: 0.28 µM | T/C [21]: 111% | T/C [24]: 103% | IC50 [12]: 21 µM | T/C [28]: 149% | T/C [29]: 105% | T/C [30]: 134% | T/C [34]: 95%
